Active and inactive are the calls of the source. No cut-off for these calls is given here.
Key:
LLC-PK1 [1] = test: Growth inhibition of pig LLC-PK1 cells expressing MDR1 by Alamar Blue assay; type: functional; details: Sus scrofa
In short: (§1)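 Porcine epithelial L-MDR1 (P-gp expressing) cells and their non-expressing parent line were exposed to compound for 72 h. Viability was read with AlamarBlue dye and GI50 derived. P-gp expression was verified by Western blot with β-actin as loading control. The resistance ratio compares GI50 in MDR1 versus parent cells.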

[2] = Growth inhibition of P-gp expressing human NCI-ADR-RES cells by Alamar Blue assay; type: functional
In short: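 72-h cytotoxicity in 96-well plates with AlamarBlue viability dye, giving GI50. Line 1 uses docetaxel-resistant PC3 prostate cells (PC3-DR), and line 2 uses NCI/ADR-Res ovarian cells. P-gp expression in both was confirmed by Western blot, with β-actin as the loading control.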

[3] = Growth inhibition of pig LLC-PK1 cells by Alamar Blue assay; type: cell-based, Sus scrofa
In short: (§2)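 Cell viability was read with AlamarBlue dye in 96-well format and GI50 values derived, to assess P-gp effects. Cells were P-gp-expressing NCI/ADR-Res ovarian cancer cells and L-MDR1 porcine epithelial cells, each with its non-expressing parent line. P-gp expression was confirmed by Western blot with β-actin as loading control. Resistance is the GI50 in the P-gp line over the GI50 in the parent line.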

OVCAR-8 = test: Resistance factor, ratio of GI50 for P-gp expressing NCI-ADR-RES cells to GI50 for human OVCAR8 cells; type: functional; in short: as §2
PC-3 [4] = test: Growth inhibition of human PC3 cells after 72 hrs by Alamar Blue assay; type: functional; details: PC-3, 72 h
In short: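 PC3 prostate cancer cells and docetaxel-resistant PC3-DR cells were exposed to drug for 72 hours in 96-well format. Viability was read with AlamarBlue dye and GI50 derived. Resistance is the GI50 in PC3-DR over the GI50 in parental PC3.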

[5] = Growth inhibition of human OVCAR8 cells by Alamar Blue assay; type: functional; details: OVCAR-8; in short: as §2
Tubulin (Homo sapiens) = Tubulin (Homo sapiens) (UniProt P68371+Q9H4B7+P0DPH7+P68366+Q13509+Q71U36+P04350+Q3ZCM7+P07437+P68363+Q9BQE3+Q6PEY2+Q13885+Q9BVA1+Q9BUF5); details: 5 uM
PC-3 [6] = test: Induction of beta tubulin de-stabilization in human PC3 cells at 10 nM after 24 hrs by DAPI-staining based immunofluorescence assay; type: cell-based
In short: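 PC3 cells were treated for 24 hours with the test agent at 1, 10 or 100 nM, or with 10 nM docetaxel or vinblastine as stabilizing and destabilizing references. Cells were immunostained for beta-tubulin (green) with DAPI nuclear counterstain (blue) and the microtubule staining pattern imaged.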

LLC-PK1 [7] = test: Resistance factor, ratio of GI50 for pig LLC-PK1 cells expressing MDR1 to GI50 for pig LLC-PK1 cells; set-up: species or system Sus scrofa; in short: as §1

GI50 (PC-3 [4]): 5.2 nM
inhibition (Tubulin (Homo sapiens)): Active
SMILES: CC[C@]1(O)C[C@@H]2CN(CCc3c([nH]c4ccccc34)[C@@](C(=O)OC)(c3cc4c(cc3OC)N(C)[C@H]3[C@@](O)(C(=O)OC)[C@H](OC(C)=O)[C@]5(CC)C=CCN6CC[C@]43[C@@H]65)C2)C1 [VINBLASTINE]
GI50 (LLC-PK1 [1]): 86.8 nM
GI50 [2]: 1400 nM
GI50 [3]: 1.5 nM
RatioGI50 (OVCAR-8): 500
GI50 [5]: 2.8 nM
Activity (PC-3 [6]): Active
RatioGI50 (LLC-PK1 [7]): 58
